Compound activity deposited in PubChem BioAssay by several laboratories.
Compounds with a hit are over-represented: about 9.2% of the library has one in this group of screens.
PTEN del growth: growth suppression of PTEN-null HCT116, primary screen, cell-based, CellTiter-Glo | HCT116 PTEN-null viability, 60 h; hits give low values | viability, % at 10 µM | 140,000 tested, 1.2% active;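 active = viability at or below a set limit, 4 SD under the median of all tested compounds, cut at about 3.7% in these data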;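 note: PTEN knockout HCT116 line with beta catenin targeted HCT116 as companion control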
Dynein transport: inhibitors of GR-EGFP nuclear translocation, primary screen, dynein cargo transport inhibitor project, imaging, high-content, 3617.4 mouse cells | 220,000 tested, 0.47% active | z-score, hits read low | AID 1381, 2008 | test concentration mostly 20 µM; stimulated with dexamethasone, 1 µM; hits give low values;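 active = plate z-score of nuclear minus cytoplasmic receptor signal below a set negative limit, without overly bright fluorescence or cell loss, cut at about -3.5 in these data, passing the limit was not always enough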;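 note: z-score of nuclear minus cytoplasmic ring GR-EGFP intensity difference per well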
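Buffer or medium: Induction medium lacking tetracycline, stripped serum | Also added: Dexamethasone agonist, 1.0 µM final, for 30 min | Timing: 48 h induction, 1 h compound, 30 min dex at 37 °C | Detection: Formaldehyde fixation, Hoechst nuclear stain, 10x automated fluorescence imaging | Measure: Nuclear versus cytoplasmic GR-EGFP signal, averaged per well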
bCat KO growth: primary screen for growth suppressors in beta-catenin knockout HCT116 cells (colon tumor, human); HCT116 beta-catenin knockout viability, CellTiter-Glo, 60 h; hits give low values; viability, % at 10 µM; 140,000 tested, 1.5% active;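 active = viability at or under a set limit, the compound median less 4 SD, cut at about 6% in these data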;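 note: 0% = Hyamine 1622 control at 20 µM and 100% = untreated cell control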
Autophagy mod: autophagy modulators in MEF cells, primary screen, imaging, high-content, MEF GFP-LC3 | 190,000 tested, 0.98% active | MEF GFP-LC3 puncta imaging; test concentration mostly 10 µM | calls only at 10 µM (by protocol);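 active = percentage of spot-positive cells more than 3 SD above its plate mean, without a fluorescence outlier flag or 80% toxicity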;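 note: spot-positive cell cutoff set from DMSO-treated cells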
L major viab: Leishmania major promastigote growth inhibition, primary screen; Leishmania major promastigotes, resazurin fluorescence viability; inhibition, % at 10 µM; 200,000 tested, 9% active; AID 1063, 2008; in the data active = inhibition above about 50%;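 note: promastigotes grown with compound for 44 hours at 28 °C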
The depositor's hits bear a star; i = inactive; . = no result shown; + = active, no number.

SMILES	PTEN del growth	Dynein transport	bCat KO growth	Autophagy mod	L major viab
CCOC(=O)c1cnc(-c2ccc(C(F)(F)F)cn2)[nH]c1=O	.	1.2	.	.	.
CCCCC(=O)NC(c1cccc([N+](=O)[O-])c1)c1c(OC(C)=O)ccc2ccccc12 (stereo not given)	55.9	0.756	61.4	i	89.1*
Cc1ccc(-c2nc(CSCC(=O)NCCCN3CCOCC3)c(C)o2)cc1	96.0	-0.0109	96.0	i	53.1*
CC1(C)CC(=O)C2=C(C1)N1C(=C(C#N)C2c2ccc(Cl)cc2)N=C(N)c2ccccc21 (stereo not given)	13.4	-0.54	17.8	i	66.0*
CCn1c(COc2ccccc2)nnc1SCC(=O)c1cccc([N+](=O)[O-])c1	74.5	0.0762	72.5	i	91.4*
OCCSc1nnc(Nc2ccccc2)s1	97.3	-0.0689	96.0	i	2.3
CS(=O)(=O)N(CC(=O)NC1CCCCC1)c1cccc(Cl)c1	90.8	-1.25	87.3	i	14.3
Cc1ccc(C(C)C)c(OCc2nn(CC(=O)c3ccc(OC(F)F)cc3)c3[n+]2CCCCC3)c1	.	-6.06	.	i	99.1*
CCc1ccc2[nH]c(=O)c(CN(Cc3ccccc3OC)Cc3nnnn3Cc3ccco3)cc2c1	8.7	-1.59	15.6	i	99.0*
O=C(Nc1cccc(NC(=O)c2sc3ccccc3c2Cl)c1)c1ccco1	95.0	0.0204	88.8	i	81.1*
CN=C(Nc1ccc(Br)cc1)SC1CC(=O)N(c2ccc(OC)cc2)C1=O (stereo not given)	.	-0.408	.	i	0.0
CCOc1ccc(S(=O)(=O)N(C)c2ccc(OCC(=O)NCCc3ccc(OC)cc3)cc2)cc1	.	-0.431	.	.	.
COc1cc(CNc2ccc(NC(C)=O)cc2)ccc1OCc1ccccc1C	.	1.4	.	i	73.4*
CN(C)CCNCc1ccc(OC2CCCC2)cc1	90.7	-1.75	91.6	i	50.1*
CCN(C(=O)CSc1nncn1-c1ccccc1)c1c(N)n(Cc2ccccc2)c(=O)[nH]c1=O	101.2	0.261	91.1	i	-4.1
CC(C)c1ccc(NC(=S)NC2CCN(Cc3ccccc3)CC2)cc1	7.9	-0.161	9.3	i	92.2*
O=C(N/N=C/c1cn(-c2ccccc2)nc1-c1cc2ccccc2o1)c1ccncc1	10.0	0.0137	17.1	i	43.4
Cc1cc(C)c(S(=O)(=O)c2ccccc2C)c(OCC(C)(C)C)n1	70.8	0.766	64.8	i	95.9*
CNCc1ccc(OCc2ccccc2)c(OC)c1	94.6	-1.64	93.0	i	80.0*
COc1cccc(/C=N/NC(=S)Nc2cccc(C(=O)O)c2)c1	.	0.0985	.	i	-6.2
S=C1NCCNC(=S)NCCOCCOCCOCCN1	.	0.137	.	i	6.2
CC(C)(C)n1nnnc1C(c1cccs1)N(Cc1ccccc1)Cc1cccnc1 (stereo not given)	61.5	-0.106	63.4	i	98.7*
Cn1c(C(=O)NC2CCCC2)cc2c(=O)n(C)c3ccccc3c21	71.0	1.41	68.5	i	3.5
O=C(COC(=O)/C=C/c1ccco1)Nc1ccc(F)cc1Cl	.	0.625	.	i	-5.2
N#Cc1cc2c(nc1SCC(=O)Nc1sc3c(c1C#N)CCC3)CCC2	88.0	0.589	104.0	i	-6.1
SMILES	PTEN del growth	Dynein transport	bCat KO growth	Autophagy mod	L major viab
O=C(Nc1ccc([N+](=O)[O-])cc1)Nc1ccc(OC(F)F)c(Cl)c1	1.1*	0.67	1.0*	+	99.2*
CCOc1ccc(NC(=NCc2ccc3c(c2)OCO3)SC2CC(=O)N(c3ccc(OCC)cc3)C2=O)cc1 (stereo not given)	8.5	1.86	2.2*	i	4.2
CC1CCCC(NC(=O)COC(=O)c2cccc(NS(=O)(=O)/C=C/c3ccccc3)c2)C1C (stereo not given)	96.6	-0.617	94.9	i	53.3*
COc1ccc(S(=O)(=O)NCc2ccc3c(c2)OCO3)cc1C	92.7	-1.1	100.0	i	-1.7
O=C(O)CNC(=O)c1ccccc1Br	.	0.508	.	i	-5.4
Cc1ccc(-c2nc(=S)c3c(n2Cc2cccnc2)CC(C)(C)OC3)cc1	.	-0.17	.	.	.
COc1cc(C(=O)NC2=C(C#N)CCC2)cc(OC)c1OC	.	-0.694	.	i	1.3
Cn1c(=O)oc2cc(S(=O)(=O)N3CCN(Cc4ccc5c(c4)OCO5)CC3)ccc21	108.7	-0.917	88.4	i	75.7*
CCn1c(C(=O)NCCCN2CCc3ccccc3C2)cc2sccc21	60.5	0.981	51.1	i	91.2*
c1ccc(-n2c(-c3cccs3)nc3nc4ccccc4nc32)cc1	60.9	-0.692	62.5	i	-1.0
COc1ccc2nc(NC(=O)c3cccnc3SC)sc2c1	88.4	-0.354	84.5	i	80.7*
Cc1cc(C)c(C#N)c(Oc2ccc(O)cc2)n1	102.4	1.92	101.7	i	26.6
Cn1c(C(=O)NCCN2CCOCC2)cc2sccc21	92.3	0.479	87.7	i	5.6
OCCCN=c1cc(-c2ccccc2)oc2ccc(Cl)cc12	12.3	-0.574	13.2	i	100.3*
CCN1CCN(c2ncnc3c2sc(=S)n3-c2ccccc2)CC1	67.9	2.74	68.9	i	51.6*
Cc1noc(C)c1S(=O)(=O)N1CCCC(C(=O)N2CCN(C3CCCCC3)CC2)C1 (stereo not given)	75.0	-0.637	72.6	i	92.7*
COc1ccc(/C=N/NC(=O)C2c3ccccc3Oc3ccccc32)c(OC)c1	94.6	1.12	94.8	i	-2.3
O=C(CCN1CCC(c2ccccc2)C1)c1ccccc1 (stereo not given)	96.0	-1.13	87.0	i	47.9
CCSc1ccccc1C(=O)n1nnc2ccccc21	98.3	-4*	94.8	i	-8.1
CC[n+]1c(/C=C/Nc2ccccc2)oc2ccc(OC)cc21	.	-0.404	.	i	17.9
CCCCC(=O)Nc1ccc(N2CCN(C(=O)CC)CC2)cc1	112.4	0.135	100.9	i	-1.1
CC[n+]1c(/C=C2\C=C(C)CC(C)(C)C2)sc2ccccc21	15.6	0.0766	41.7	i	100.2*
COc1ccc(-n2c(CN3CCN(Cc4ccccc4)CC3)nc3ccc([N+](=O)[O-])cc3c2=O)c(OC)c1	.	-1.78	.	i	8.8
O=C(CCl)Nc1cc2[nH]c(=O)[nH]c2cc1Br	.	-2.86	.	i	16.4
CN(C)CC#CCC(O)(c1ccccc1)c1ccccc1	.	-0.183	.	.	.
SMILES	PTEN del growth	Dynein transport	bCat KO growth	Autophagy mod	L major viab
CCOC(=O)C1(Cc2cccc(OC)c2)CCN(Cc2ccc(OC)c(OC)c2)CC1	.	1.43	.	i	90.5*
O=C1C2=C(CCCC2)C(=O)N1c1cccc(OCCBr)c1	101.5	-0.172	92.1	i	-5.9
Cc1ccc2[nH]c(O)c(N=NC(=O)CCc3ccccc3)c2c1Br	21.8	0.324	29.8	i	6.3
CC(=O)NCCNC(=O)c1ccc(-n2c(C)ccc2C)cc1	.	-0.0361	.	i	2.2
Fc1ccc(-c2nnsc2Sc2ccccn2)cc1	.	2.19	.	i	-0.1
O=c1[nH]c2ccccc2n1CCCN1CCN(C(c2ccccc2)c2ccccc2)CC1	9.4	0.0665	5.6*	i	23.0
